Laboratory results: ChEMBL document CHEMBL1131341, “Orally active antimalarial 3-substituted trioxanes: new synthetic methodology and biological evaluation” (J Med Chem, 1998)

Experiments:
[1] = system: Plasmodium falciparum; assay: In vitro antimalarial activity in chloroquine-sensitive Plasmodium falciparum NF54; assay type: functional, organism-based
Outline: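 IC50 (nM) was measured against cultured parasites in quadruplicate and derived from fitted dose-response curves with R² ≥0.989.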

[2] = system: Plasmodium berghei; assay: Effective in vivo dose ED50 against Plasmodium berghei N after subcutaneous dose at 1,3,10 or 30 mg/kg/day, n=5; assay type: functional; settings: sc
Outline: (§1)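 Mice infected with chloroquine-sensitive P. berghei (N) were dosed daily for 4 days at 1, 3, 10 and 30 mg/kg, with five mice per dose regimen. The ED values were derived from these four dose levels.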

[3] = system: Plasmodium berghei; assay: Effective in vivo dose ED90 against Plasmodium berghei N on oral administration; assay type: functional; outline: as §1
[4] = system: Plasmodium berghei; assay: Effective in vivo dose ED50 against Plasmodium berghei N after oral dose at 1,3,10 or 30 mg/kg/day, n=5; assay type: functional; outline: as §1

Row | Compound | IC50 [1] | ED50 [2] | ED90 [3] | ED50 [4]
1 | CO[C@@H]1O[C@]2(c3ccc(-c4ccccc4)cc3)CC[C@H]3CCCCC31OO2 | 76 nM |  |  | 
2 | CO[C@H]1O[C@]2(C)CC[C@H]3CCCCC31OO2 | 960 nM |  |  | 
3 | CO[C@@H]1O[C@]2(CF)CC[C@H]3CCCCC31OO2 | 320 nM |  |  | 
4 | CO[C@H]1O[C@]2(c3ccccc3)CC[C@H]3CCCCC31OO2 | 38 nM |  |  | 
5 | CO[C@H]1O[C@]2(c3cccc4ccccc34)CC[C@H]3CCCCC31OO2 | 44 nM |  |  | 
6 | CO[C@H]1O[C@]2(c3ccc(COC(C)=O)cc3)CC[C@H]3CCCCC31OO2 | 20 nM | 2.8 mg/kg | 22 µM/kg | 14 mg/kg
7 | CO[C@@H]1O[C@]2(c3ccccc3)CC[C@H]3CCCCC31OO2 | 110 nM |  |  | 
8 | COc1ccc([C@@]23CC[C@H]4CCCCC4(OO2)C(OC)O3)cc1 (some centres not stated) | > 2500 nM |  |  | 
9 | CO[C@@H]1O[C@]2(c3ccc(F)cc3C)CC[C@H]3CCCC[C@@]31OO2 | 99 nM |  |  | 
10 | CO[C@H]1O[C@]2(c3ccc(COCc4ccc(F)cc4)cc3)CC[C@H]3CCCCC31OO2 | 23 nM | 3.5 mg/kg | 6.8 µM/kg | 3.8 mg/kg
11 | CO[C@H]1O[C@]2(c3ccc(-c4ccccc4)cc3)CC[C@H]3CCCCC31OO2 | 68 nM |  |  | 
12 | CO[C@@H]1O[C@]2(c3ccc(F)cc3)CC[C@H]3CCCCC31OO2 | 65 nM |  |  | 
13 | COC(=O)OCc1ccc([C@@]23CC[C@H]4CCCCC4(OO2)[C@H](OC)O3)cc1 | 79 nM |  |  | 
14 | CO[C@H]1O[C@]2(c3ccc(CO)cc3)CC[C@H]3CCCCC31OO2 | 15 nM | 3.4 mg/kg | 12 µM/kg | 5.5 mg/kg
15 | CO[C@H]1O[C@]2(CF)CC[C@H]3CCCCC31OO2 | 160 nM |  |  | 
16 | CO[C@@H]1O[C@]2(c3cccc4ccccc34)CC[C@H]3CCCCC31OO2 | 170 nM |  |  | 

Row | Compound | IC50 [1] | ED50 [2] | ED90 [3] | ED50 [4]
17 | COCc1ccc([C@@]23CC[C@H]4CCCCC4(OO2)[C@H](OC)O3)cc1 | 39 nM |  |  | 
18 | CO[C@H]1O[C@]2(c3ccc(C(F)(F)F)cc3)CC[C@H]3CCCCC31OO2 | 53 nM |  |  | 
19 | CO[C@H]1O[C@]2(c3ccc(F)cc3)CC[C@H]3CCCCC31OO2 | 30 nM | 6.8 mg/kg | 23 µM/kg | 10 mg/kg
20 | CO[C@H]1O[C@]2(c3ccc(Cl)cc3)CC[C@H]3CCCCC31OO2 | 55 nM |  |  | 
21 | COCc1ccc([C@@]23CC[C@H]4CCCCC4(OO2)[C@@H](OC)O3)cc1 | 51 nM |  |  | 
22 | CO[C@@H]1O[C@]2(c3ccc(COCc4ccc(F)cc4)cc3)CC[C@H]3CCCCC31OO2 | 42 nM |  |  | 
23 | CO[C@@H]1O[C@]2(c3ccc(C(F)(F)F)cc3)CC[C@H]3CCCCC31OO2 | 39 nM |  |  | 
24 | CO[C@@H]1O[C@]2(c3ccc(COC(C)=O)cc3)CC[C@H]3CCCCC31OO2 | 44 nM |  |  | 
25 | CO[C@@H]1O[C@@]2(c3ccccc3)OOC13CCCC[C@@H]3CC2C (some centres not stated) | 21 nM |  |  | 
26 | CO[C@@H]1O[C@]2(c3ccco3)CC[C@H]3CCCCC31OO2 | 600 nM |  |  | 
27 | CO[C@H]1O[C@]2(c3ccc(F)cc3C)CC[C@H]3CCCC[C@@]31OO2 | 34 nM |  |  | 
28 | CO[C@@H]1O[C@]2(c3ccc(CO)cc3)CC[C@H]3CCCCC31OO2 | 78 nM |  |  | 
29 | CO[C@@H]1O[C@]2(c3ccc(Cl)cc3)CC[C@H]3CCCCC31OO2 | 49 nM |  |  | 
30 | CO[C@H]1O[C@]2(CCC(F)(F)F)CC[C@H]3CCCCC31OO2 | 84 nM |  |  | 
31 | C[C@@H]1CC[C@H]2[C@@H](C)C(=O)O[C@@H]3O[C@@]4(C)CC[C@@H]1[C@]32OO4 [ARTEMISININ] | 9.2 nM | 3 mg/kg |  | 8.5 mg/kg
32 | CCN(CC)CCCC(C)Nc1ccnc2cc(Cl)ccc12 (configuration not stated) [CHLOROQUINE] |  | 1 mg/kg |  | 1.2 mg/kg
